Compounds with a hit are over-represented: about 2.3% of the library has one in this group of screens.
UBC13 inh – blocks human UBC13 polyubiquitin chain formation; 330,000 compounds, 0.47% hits; P61088; inhibition, % at 20 µM; TR-FRET; in the data active = inhibition above about 45%, passing the limit was not always enough
Target sequence (P61088 whole entry, looked up): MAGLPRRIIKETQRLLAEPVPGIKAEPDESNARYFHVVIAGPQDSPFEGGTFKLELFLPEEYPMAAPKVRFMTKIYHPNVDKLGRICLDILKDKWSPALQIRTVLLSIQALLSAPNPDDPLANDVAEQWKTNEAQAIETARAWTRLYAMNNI
PP5 primary – blocks human protein phosphatase 5 activity; P53041; purified PP5c, OMFP substrate fluorescence; inhibition, % at 6.7 µM; 320,000 compounds, 0.18% hits;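 active = inhibition above the campaign's mean inhibition across all tested compounds plus 3 SD, cut at about 9.5% in these data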;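 also: 0% = DMSO only and 100% = 100 µM cantharidin control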
PREPL inh – human PREPL enzyme inhibition | inhibition, % at 5.96 µM | recombinant PREPL, fluorescence polarization activity-based probe | AID 2751 | Q4J6C6 | 320,000 compounds, 0.68% hits; in the data active = inhibition above about 43%;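 also: 0% = enzyme with DMSO and 100% = wells lacking enzyme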
PP1 counter – counter-screen for PP5 inhibitors: inhibitors of human PP1-alpha | purified PP1alpha, OMFP fluorescence | inhibition, % at 6.7 µM | 320,000 compounds, 0.9% hits;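 active = inhibition above the mean inhibition of all tested compounds plus 3 SD, computed separately for each screening campaign, cut at about 15% in these data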
Target sequence (P62136 whole entry, looked up): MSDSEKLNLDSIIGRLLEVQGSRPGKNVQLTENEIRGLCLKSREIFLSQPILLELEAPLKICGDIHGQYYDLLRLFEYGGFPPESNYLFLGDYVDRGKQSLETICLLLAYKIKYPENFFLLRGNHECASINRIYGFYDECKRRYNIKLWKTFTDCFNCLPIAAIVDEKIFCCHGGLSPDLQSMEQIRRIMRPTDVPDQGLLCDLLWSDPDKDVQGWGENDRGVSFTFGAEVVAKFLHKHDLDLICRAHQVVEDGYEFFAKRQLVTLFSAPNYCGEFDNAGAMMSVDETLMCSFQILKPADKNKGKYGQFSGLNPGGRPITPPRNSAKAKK
UCH37 DUB inh – blocks the human deubiquitinase UCH37; Q9Y5K5; purified proteasome/UCH37, Ub-AMC cleavage fluorescence; inhibition, % (concentration not given with the values); 330,000 compounds, 0.33% hits; AID 588478;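 active = mean inhibition over replicate wells above about 20%, limit read from the data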;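 also: 0% = compound-free wells with enzyme and 100% = wells lacking proteasome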
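Material: Human UCH37 enzyme supplied as purified proteasome complex | Schedule: 30 min preincubation with enzyme, 25 min cleavage at room temperature | Detection: AMC fluorescence 355/460 nm | Measure: % inhibition of Ub-AMC cleavage fluorescence | Controls: Wells without proteasome as full block, compound-free enzyme plus substrate as uninhibited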
CTSL1 counter – counter-screen for PFM18AAP inhibitors: inhibitors of F. hepatica cathepsin L1 | recombinant F. hepatica cathepsin L1, Z-Leu-Arg-MCA fluorescence | inhibition, % at 5.96 µM | 300,000 compounds, 0.49% hits | AID 1906;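 active = inhibition above the mean of all tested compounds plus 3 SD, set per screening campaign, cut at about 17% in these data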;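 also: 0% = plate median of test compound wells and 100% = 1 µM Z-Phe-Ala-diazomethylketone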
PP5 conf – confirmation of human PP5 phosphatase inhibitors. inhibition, % at 6.7 µM. Purified PP5, fluorogenic phosphatase substrate, fluorescence. 460 compounds, 22% hits. shares compounds with PP5 primary; in the data active = inhibition above about 9.5%
PP1 counter 3x – counter-screen for PP5 inhibitors: human PP1 phosphatase inhibition; PP1 enzyme, fluorescent phosphatase substrate; AID 2355; shares compounds with PP5 primary; 460 compounds, 4% hits; inhibition, % at 6.7 µM; in the data active = inhibition above about 16%
* hit, by the source's call; ? = inconclusive; / = no result shown.

SMILES | UBC13 inh | PP5 primary | PREPL inh | PP1 counter | UCH37 DUB inh | CTSL1 counter | PP5 conf | PP1 counter 3x
O=C(C1CCC(CNS(=O)(=O)c2ccccc2)CC1)N1CCCCC1 (stereo not given) | -2.0 | 9.9* | 6.8 | 2.4 | 0.3 | -1.2 | -3.7 | -4.7
COC(=O)c1sc2cc(C(F)(F)F)cnc2c1-c1cccnc1 | -18.2 | 11.6* | 13.2 | -2.4 | 4.8 | 0.8 | -5.3 | -3.4
Cc1ccc(NC(=S)NN=Cc2ccc(Cl)c([N+](=O)[O-])c2)cc1 | / | / | / | / | 10.5 | / | / | /
CC(=NO)c1c(O)cc(-c2ccccc2)n(-c2ccccc2)c1=O | / | / | / | / | 1.3 | / | / | /
S=C(NC1CCCCC1)N1CCOCCOCCN(C(=S)NC2CCCCC2)CCOCC1 | 15.1 | 9.8* | 16.1 | 1.3 | 0.5 | 0.7 | -0.5 | 1.5
CC(C)C[C@H](NC(=O)c1nc[nH]c1C(=O)NCC(=O)OC(C)(C)C)C(=O)OCc1ccccc1 | -13.9 | 12.0* | 6.5 | 9.2 | -0.6 | -0.1 | 8.8 | 8.8
CCOC(=O)c1c(C(F)(F)C(F)(F)C(F)(F)C(F)(F)F)n[nH]c1C | 6.8 | 13.6* | 12.8 | 11.8 | 0.8 | 4.6 | 9.9* | 12.6
Cn1c(=O)c2c(ncn2CC(=O)NN=Cc2ccco2)n(C)c1=O | / | / | / | / | -2.4 | / | / | /
CCOC(=O)c1cc(-c2ccc(Cl)cc2)nc2c1c(C)nn2CCC#N | ? | 1.5 | 6.1 | -4.4 | -28.8 | 2.4 | / | /
COc1ccc(C=NNC(=O)C2CCN(c3ncc(C(F)(F)F)cc3Cl)CC2)cc1 | / | / | / | / | 5.8 | / | / | /
Cc1cc(C(=O)N2CCc3ccccc32)c2ccccc2n1 | -10.3 | 9.8* | -3.4 | -0.4 | 2.4 | -0.2 | -3.6 | -2.3
COc1ccc(N(CC(=O)NN=Cc2ccc(OC)c(OC)c2)S(=O)(=O)c2ccccc2)cc1 | / | / | / | / | 0.5 | / | / | /
CCOC(=O)C(NC(=O)Nc1ccc(O)cc1)(c1ccccc1)C(F)(F)F (stereo not given) | -5.0 | 10.6* | 5.2 | -9.7 | 7.0 | -3.3 | 1.2 | -0.1
COc1ccccc1N1CCN(C(=O)c2ccc3nc(-c4ccco4)c(-c4ccco4)nc3c2)CC1 | -4.1 | 6.2 | -14.7 | 4.3 | -19.7 | 8.0 | / | /
O=C(Nc1ccc(O)cc1)/C(=C\C=C\c1ccccc1)NC(=O)c1ccccc1 | 0.0 | 12.2* | 4.7 | -3.4 | 7.7 | 1.4 | -2.4 | -2.3
O=C(Nc1ccc(OC(F)(F)F)cc1)C1CCCN(C(=O)c2ccc(Cl)cc2)C1 (stereo not given) | 1.8 | 13.6* | -50.8 | -0.1 | 3.7 | / | 4.0 | 2.5
C/C(=N\Nc1ccc(C)c(Cl)c1)c1cccnc1 | 2.4 | 2.5 | 27.2 | 4.2 | / | 2.7 | / | /
CC(C)OC(=O)CC(=O)CSc1nc2c(c(-c3cccs3)c1C#N)CCC2 | 17.7 | 2.8 | 6.7 | 8.1 | -4.9 | 6.9 | / | /
CC1(C)Cc2cccc(OCC(=O)Nc3cccnc3Cl)c2O1 | 0.1 | 16.3* | 9.4 | 0.5 | -1.6 | 4.2 | -3.0 | 2.9
Cc1nc2cc(C(=O)O)ccc2n1C1CCCCC1 | -9.2 | 1.0 | 3.4 | -5.8 | 2.4 | -7.1 | / | /
CC(C)NCC(O)COC1CCC(C(C)(C)C)CC1 (stereo not given) | 7.4 | 1.5 | -12.8 | 0.5 | 0.7 | -1.3 | / | /
Cc1ccc(S(=O)(=O)N2CCN(S(=O)(=O)c3c(C)n[nH]c3C)CC2)cc1C | 6.5 | 15.6* | 6.3 | 2.0 | -1.0 | / | 2.9 | 2.0
N#C/C(=C\c1ccc(N2CCCC2)c([N+](=O)[O-])c1)c1nc2ccccc2[nH]1 | -97.5 | -3.0 | 22.6 | 1.1 | 4.3 | -3.1 | / | /
COc1ccc2[nH]c(=O)c(CN(Cc3cccs3)S(=O)(=O)c3c(C)ccc4nsnc34)cc2c1 | -5.3 | 9.8* | 12.5 | -0.1 | 0.3 | -3.3 | 1.4 | 2.2
O=[N+]([O-])c1ccc(O)c(-c2nn[nH]n2)c1 | -17.6 | 30.3* | -0.5 | 0.7 | 6.4 | -1.1 | 18.1* | -5.0
C[N+](C)(C)CCCCCC(=O)C=NO | / | / | / | / | 3.9 | / | / | /
Cc1ccc(NC(=O)C2C3C=CC4(O3)C2C(=O)N(CCCN2CCCC2)C4C(=O)NC2CCCCC2)cc1Cl (stereo not given) | 8.1 | -0.3 | 28.2 | 1.5 | 2.5 | -2.4 | / | /
Cc1cccc[n+]1CC(=O)Nc1ccc([N+](=O)[O-])cc1Cl | 2.6 | -1.0 | 8.2 | 3.1 | 7.5 | 0.6 | / | /
